Screening data: PubChem BioAssay, Sanford-Burnham Center for Chemical Genomics
A selection: hits, their analogues and other compounds. The true share with any hit is near 1.7%.
Scp-1 inhibitor – blocks human Scp-1 phosphatase activity. inhibition, % at 20 µM. hit rate 0.88% among 340,000. Recombinant Scp1, phosphopeptide, malachite green phosphate absorbance. Q9GZU7. AID 493091;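 active = inhibition above about 50% at 20 µM, limit read from the data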;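 also: plate controls were DMSO wells with enzyme for no effect and wells lacking enzyme for full effect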
Target sequence (Q9GZU7 76-261 limits assumed): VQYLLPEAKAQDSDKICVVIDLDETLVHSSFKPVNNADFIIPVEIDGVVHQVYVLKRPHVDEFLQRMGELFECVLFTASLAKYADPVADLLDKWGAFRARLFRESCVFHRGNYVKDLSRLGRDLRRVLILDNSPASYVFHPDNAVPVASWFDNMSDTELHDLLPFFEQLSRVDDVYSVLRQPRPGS
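Test system: SCP-1 catalytic domain; Buffer or medium: Acidic Tris acetate buffer with magnesium and detergent; Also added: Phosphorylated 17-residue peptide substrate; Compound: single 20 µM dose, 1% DMSO; Schedule: enzyme reaction 45 min at room temperature, colour 5 min, stabilisation 30 min; Signal: Phosphate-binding colour reagent, absorbance read at 630 nm.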
DNMT1 block – inhibitors of human DNMT1 | hit rate 0.83% among 360,000 | inhibition (reported as % activation of signal), % at 10 µM | DNMT1 molecular beacon, Hinp1I cleavage, fluorescence | P26358; in the data active = inhibition above about 50%
SUMO1-SIM PPI – SUMO1-SIM interaction modulation | SUMO1 binding to a labelled peptide, TR-FRET, 1 h | P63165 | hit rate 0.33% among 360,000 | AID 602429 | inhibition, % at 20 µM; in the data active = inhibition above about 37%
STEP block – STEP (human) phosphatase inhibition. P54829. recombinant STEP, OMFP fluorogenic substrate, fluorescence. hit rate 0.25% among 360,000. inhibition, % at 20 µM. AID 588621;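 active = inhibition at 20 µM, scaled per plate between control wells, above about 37%, limit read from the data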;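 also: 0% = DMSO with enzyme and substrate and 100% = substrate only without enzyme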
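System: isolated STEP enzyme; schedule: 20 min enzyme reaction at room temperature, protected from light; medium: Bis-Tris buffer pH 6.0, 2.5 mM DTT, 0.005% Tween 20; signal: fluorescence, 480/540 nm; dosing: single compound dose of 20 µM, 1% DMSO final; also added: OMFP substrate, 25 µM final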
LMPTP block – blocks human LMPTP phosphatase; recombinant LMPTP-A, OMFP fluorogenic substrate, fluorescence intensity; inhibition, % at 20 µM; hit rate 0.22% among 360,000;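 active = compounds that cut the enzyme signal by at least half of the control window in the single-dose screen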;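 also: plate controls were DMSO wells with enzyme plus substrate for no effect and substrate without enzyme for full effect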
Target sequence (P24666 whole entry, looked up): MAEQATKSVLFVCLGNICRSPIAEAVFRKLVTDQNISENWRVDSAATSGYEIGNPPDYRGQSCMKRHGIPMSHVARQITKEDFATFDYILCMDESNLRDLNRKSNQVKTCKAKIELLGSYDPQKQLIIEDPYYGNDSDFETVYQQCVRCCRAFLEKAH
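material = LMPTP-A | quantity = 0.625 nM enzyme | reagent = OMFP substrate, 400 µM final | buffer or medium = Bis-Tris pH 6.0, DTT, detergent | detection = endpoint fluorescence intensity from OMFP dephosphorylation | dosing = single 20 µM dose | read-out basis = % inhibition relative to no-enzyme and uninhibited control wells | control set = no-enzyme and uninhibited controls | timing = 50 min at room temperature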
Numbers without * were called inactive; x = no result given.

SMILES	Scp-1 inhibitor	DNMT1 block	SUMO1-SIM PPI	STEP block	LMPTP block
Cc1cccc(C)c1-n1nnnc1C(c1cccs1)N1CCC2(CC1)C(=O)NCN2c1ccccc1 (configuration not stated)	x	-8	6	3	5
O=C(O)CCn1cc(C=C2C(=O)NC(=S)NC2=O)c(-c2ccccc2)n1	21	3	7	5	-3
O=C1CC23c4ccccc4N4C(=O)CC5OCC=C6CN1C2CC6C5C43 (configuration not stated)	0	16	2	-3	-1
Cc1cc(/C=C2\C(=O)NC(=O)N(c3ccccc3)C2=O)c(C)n1-c1ccc(C(=O)O)c(Cl)c1	40	40	-3	46*	1
CCN(CC)C(=O)c1ccc2c(c1)C1C=CCC1C(C(=O)O)N2 (configuration not stated)	39	19	45*	33	2
Cc1cccc(-n2c(O)c(/C=C/C=Nc3ccccc3)c(=O)[nH]c2=O)c1	-4	55*	-29	-16	1
CN1C(=O)NC(=O)/C(=C/c2ccc([N+](=O)[O-])o2)C1=O	62*	x	x	x	x
O=C1Nc2ccccc2/C1=C/c1cnc[nH]1	82*	0	-11	2	-1
CCOC(=O)[C@]12Cc3cc4ccccc4cc3[C@H]1N(Cc1ccccc1)C(=O)c1ccccc12	x	x	4	x	6
O=c1[nH]c2ccccc2n1C1CCN(Cc2ccc(-c3[nH]c4cc5ncnc5cc4nc3-c3ccccc3)cc2)CC1	x	x	-4	x	84*
O=C1NCN(c2ccccc2)C12CCN(C(CCc1ccccc1)c1nnnn1C1CCCC1)CC2 (configuration not stated)	x	0	3	5	6
CCCCn1nnnc1C(CCSC)N1CCC2(CC1)C(=O)NCN2c1ccccc1 (configuration not stated)	x	-2	4	-1	0
Cc1ccc(S(=O)(=O)N2Cc3cc(-c4ccccc4)ccc3-n3nncc3C2)cc1	x	-11	6	18	3
C=C1C(=O)O[C@@H]2C[C@@H](C)[C@H]3C=CC(=O)[C@]3(O)C[C@@H]12	-8	-31	53*	-1	1
Nc1ccc2ccc3cccc[n+]3c2c1	0	109*	-14	-35	39
O=C(O)c1cccc2c1NC(c1cccc([N+](=O)[O-])c1)C1CC(Sc3ccccc3[N+](=O)[O-])C(Cl)C21 (configuration not stated)	1	85*	41*	8	36
CCOc1ccc(N2C(=O)/C(=C/c3ccco3)C(=O)NC2=S)cc1	94*	49	114*	100*	92*
CCN(CC)C(=O)c1ccc(N(Cc2ccccc2)S(C)(=O)=O)cc1	-2	-1	0	6	0
CCN(CC)C(=O)c1ccc2c(c1)C1C(Cl)C(Sc3ccccc3[N+](=O)[O-])CC1C(C(=O)O)N2 (configuration not stated)	24	64*	65*	6	50
O=C1NCN(c2ccccc2)C12CCN(C(c1nnnn1-c1ccc3c(c1)OCCO3)C1CC1)CC2 (configuration not stated)	x	-7	2	2	1
Cc1cc(/C=C2\C(=O)NC(=O)N(c3ccc(F)cc3)C2=O)c(C)n1-c1cccc(C(=O)O)c1	11	37	23	2	-1
CCc1ccc(N2C(=O)NC(=O)/C(=C\C=C\c3ccco3)C2=O)cc1	11	138*	12	1	4
N#CC1c2ccccc2-n2nncc2CN1C(=O)c1ccccc1F (configuration not stated)	x	7	-1	-1	-2
CNCC(=O)c1ccc(O)c(O)c1	x	2	3	2	56*
CCC(C)NC(=O)c1c(N)n(Cc2ccc3c(c2)OCO3)c2nc3ccccc3nc12 (configuration not stated)	-5	36	40*	0	8
CN1CC[C@]23c4c5ccc(O)c4OC2[C@H](O)C=CC3[C@H]1C5 (some centres not stated)	2	3	-2	0	-1
CCC(C)NC(=O)c1c(N)n(CCCOC)c2nc3ccccc3nc12 (configuration not stated)	-2	38	41*	0	5
C=CCC1(CC)C(=O)NC(=S)NC1=O	7	2	42*	-1	-1
CCOP(=O)(OCC)C1(O)C(=O)Nc2ccccc21 (configuration not stated)	-1	8	-6	-2	-2
